NR2E3 ag-1: inhibitors of NR2E3-RetCOR corepressor binding, primary screen, NR2E3 agonist project, biochemical, TR-FRET, GST-NR2E3, biotin-RetCOR; inhibition of corepressor binding, % at 4.78 µM; Photoreceptor-specific nuclear receptor (Homo sapiens), Q9Y5X4; AID 2300, 2010; 0.12% of 320,000 active; 1536-well;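 active = percent inhibition above the cutoff of mean plus 3 SD of all tested compounds, set per screening campaign, cut at about 20% in these data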;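 note: 0% = DMSO wells and 100% = biotin wells as full block of FRET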
Target sequence (Q9Y5X4 whole entry, looked up): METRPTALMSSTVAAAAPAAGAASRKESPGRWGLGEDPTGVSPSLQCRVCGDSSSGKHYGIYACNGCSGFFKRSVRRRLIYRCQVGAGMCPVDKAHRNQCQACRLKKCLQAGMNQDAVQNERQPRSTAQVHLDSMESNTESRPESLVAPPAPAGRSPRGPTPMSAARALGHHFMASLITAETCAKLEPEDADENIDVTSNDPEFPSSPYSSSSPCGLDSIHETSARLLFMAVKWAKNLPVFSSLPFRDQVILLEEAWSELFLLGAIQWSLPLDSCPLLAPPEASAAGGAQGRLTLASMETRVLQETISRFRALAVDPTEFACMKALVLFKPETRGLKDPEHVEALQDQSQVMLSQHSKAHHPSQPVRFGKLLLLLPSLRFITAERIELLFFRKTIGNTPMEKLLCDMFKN
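system = GST-tagged NR2E3 plus biotinylated RetCOR corepressor | input = 1.35 nM GST-NR2E3 | also added = 7 nM biotin-RetCOR | schedule = 5 h incubation at 4 °C | measured by = TR-FRET with europium anti-GST and streptavidin-D2, 340 nm excitation | read-out = percent loss of FRET ratio relative to control wells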
PG9 binder: binders of HIV-1 gp120 antibody PG9, primary screen, biochemical, TR-FRET; TR-FRET gp120-PG9 antibody binding; 0.43% of 360,000 active; inhibition, % at 6.7 µM; HIV-1 gp120 / PG9 antibody interaction; in the data active = inhibition above about 8.5%
NR2E3 ag-2: NR2E3 agonists in two-hybrid cells, primary screen, cell-based, luminescence, CHO-S, Gal4-NCOR/VP16-NR2E3. luciferase. inhibition of corepressor binding, % at 3.98 µM. 0.35% of 360,000 active. AID 602229, 2012;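 active = inhibition above the mean of all tested compounds plus 3 SD, cut at about 70% in these data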;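 note: 0% = DMSO with NR2E3 transfected cells and 100% = cells lacking NR2E3 construct; higher means lower luciferase signal from less NR2E3 corepressor binding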
rCAG RNA binder: binders of r(CAG) RNA repeats, primary screen, biochemical, fluorescence; r(CAG) RNA repeat, TO-PRO-1 dye displacement fluorescence; inhibition, % at 3 µM; 1.3% of 370,000 active; AID 651821, 2012;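 active = inhibition above the plate cutoff, the mean of all test compounds on that plate plus 3 SD, cut at about 35% in these data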;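 note: 0% = DMSO alone and 100% = 100 µM mitoxantrone as full dye displacement; higher means more dye released from RNA so lower well fluorescence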
NR1D1 modulator: modulators of Rev-erb alpha DNA binding, primary screen, biochemical, FITC-DNA, fluorescence polarization, uHTS | Rev-erbα–FITC-DNA binding, 90 min | Nuclear receptor subfamily 1 group D member 1 (Homo sapiens), P20393 | activity, % at 10 µM | 0.79% of 370,000 active;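 active = activity above about 14%, limit read from the data; passing the limit was not always enough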;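 note: 0% = DMSO wells with 35 nM protein and 100% = DMSO wells with 750 nM protein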
rCAG bind conf: small molecules binding CAG repeat RNA – biochemical, fluorescence, confirmation | shares compounds with rCAG RNA binder | r(CAG) RNA repeat, TO-PRO-1 dye displacement fluorescence | inhibition, % at 3 µM | 70% of 4,300 active;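 active = inhibition above a per-plate cutoff, the mean inhibition of sample wells plus 3 SD, cut at about 35% in these data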;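 note: loss of TO-PRO-1 fluorescence as compound displaces dye from 1x1 AA loop RNA; 0% = DMSO only wells and 100% = 100 µM mitoxantrone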
dCAG dye counter: displacement of TO-PRO-1 from CAG DNA duplex, counter-screen for rCAG RNA repeat binder project, biochemical, fluorescence, TO-PRO-1 dye, d(CAG) DNA oligo; inhibition, % at 3 µM; AID 652068, 2013; d(CAG) DNA oligo TO-PRO-1 dye displacement; shares compounds with rCAG RNA binder; 94% of 4,300 active;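 active = inhibition above its plate's cutoff, the mean test-well inhibition plus 3 SD, cut at about 4.8% in these data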;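 note: 0% = DNA dye mix with DMSO and 100% = 100 µM mitoxantrone; hits displace the dye from DNA and so lower well fluorescence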
* marks the source's active call; other numbers are inactive results; / = no result shown. The list is not random: actives were taken first. Their share in the collection is about 2.6%.

SMILES	NR2E3 ag-1	PG9 binder	NR2E3 ag-2	rCAG RNA binder	NR1D1 modulator	rCAG bind conf	dCAG dye counter
CC(C)C[C@@H]1NC(=O)[C@@H]2CSCCS(=O)(=O)N2C1=O	/	1.2	/	-0.3	-0.3	/	/
C=CCn1c(SCC(=O)Nc2sccc2C(N)=O)nc2ccccc2c1=O	-2.9	-0.5	6.5	7.7	4.4	/	/
O=C(NCC(=O)N(c1cccc(F)c1)C(C(=O)NC1CCCC1)c1ccncc1)c1cccs1 (stereo not given)	5.8	0.6	4.4	-0.5	-3.3	/	/
O=C(Nc1ccc(C(=O)O)cc1)/C(=C\C=C\c1ccccc1)NC(=O)c1ccc(Br)cc1	3.5	-2.3	11.3	72.0*	-3.9	65.8*	31.6*
COc1ccccc1CCC(=O)Nc1nccs1	1.8	-1.3	-20.6	-2.8	3.8	/	/
Cc1ccc(S(=O)(=O)N2[C@@H](c3ccccc3)C(C(=O)O)=CC[C@H]2c2cccc(C)c2)cc1	5.0	0.2	-25.4	13.6	-1.9	/	/
CC(=O)Nc1ccc(S(=O)(=O)NNC(=O)c2cc3c4ccccc4n(C)c3s2)cc1	2.5	2.9	-11.2	35.5*	14.2	31.5	15.9*
CCCCCCC12C(=Cc3cc4c(cc31)OCCO4)c1cc(OC)c(OC)cc1C(CC(=O)O)N2C(=O)OC (stereo not given)	/	0.8	/	43.4*	-5.5	35.2*	7.0*
COCCN1C(=O)[C@H]2C[C@@]13O[C@H](C1CCCCC1)N=C3CC1c3ccccc3C[C@@]12C (stereo not given in full)	/	0.1	/	-2.5	5.2	/	/
O=C(O)c1ccc(Cl)c(NC(=O)C2CCN(S(=O)(=O)c3cccs3)CC2)c1	/	0.3	19.5	6.1	-2.4	/	/
CCOC(=O)CC1=NN(c2ccccc2)C(=O)/C1=C\c1ccc(OC)cc1OC	0.1	-0.9	-22.1	65.1*	1.0	9.6	5.3*
CC(=O)OCC(=O)[C@@]1(O)[C@@H](C)CC2C3CCC4=CC(=O)C=C[C@]4(C)[C@@]3(F)[C@@H](O)C[C@@]21C (stereo not given in full)	/	/	/	/	-10.0	/	/
COc1ccc(C(=O)Oc2coc(CSc3nnc(NC(=O)c4cccs4)s3)cc2=O)cc1	-0.9	4.1	-13.6	34.8*	-8.0	51.5*	16.4*
CCc1ccc(-c2cc(C(=O)NN3CCOCC3)c3ccccc3n2)s1	2.4	0.6	-19.6	4.2	8.0	/	/
CC(C)(C)c1ccc(OCC(=O)NNC(=S)NC(=O)c2ccccc2[N+](=O)[O-])c(Br)c1	-0.6	-2.0	-3.3	77.9*	5.4	85.2*	54.9*
O=S(=O)(N/N=C/c1ccc(Cl)cc1)c1ccc(Cc2ncc(C(F)(F)F)cc2Cl)s1	3.4	1.3	2.5	45.0*	-3.0	64.5*	25.6*
Nc1ccccc1Sc1ccc(C(=O)c2ccccc2C(=O)O)cc1[N+](=O)[O-]	2.2	-0.4	-22.0	63.7*	-6.3	48.1*	15.2*
CCCc1c(C(=O)N/N=C(\C)c2ccc(CC(C)C)cc2)nnn1-c1nonc1N	/	-1.2	-8.6	4.2	2.0	/	/
CCCn1c(N)c(N(CCOC)C(=O)c2cc3ccccc3cc2OC)c(=O)[nH]c1=O	-0.7	-0.6	5.1	2.7	-3.6	/	/
O=C(O)c1cc(Cl)c(Cl)cc1C(=O)N(Cc1ccccc1)Cc1ccccc1	3.0	1.1	-7.4	37.4*	-2.6	45.0*	11.5*
O=C(NC1CCCCC1)C(C1CC1)n1c(=O)c(-c2ccccc2)nc2ccccc21 (stereo not given)	/	-0.6	/	0.3	6.6	/	/
O=C(O)c1ccc2c3c(cccc13)C(=O)N(c1ccccc1)C2=O	2.8	0.8	4.0	8.4	-8.5	/	/
CC1CCc2c(C(=O)Nc3cccc(-c4nn[nH]n4)c3)csc2C1 (stereo not given)	2.3	-1.6	-31.8	64.6*	-2.0	46.4*	13.1*
O=C(Cc1csc(NC(=O)Nc2ccc(Cl)cc2)n1)NC1CCCC1	2.4	-1.2	-30.0	40.5*	-7.3	16.2	14.7*

Screening data (PubChem)
